Results published in ChEMBL document CHEMBL5150022, “Small Molecule Inhibitors of Lymphocyte Perforin as Focused Immunosuppressants for Infection and Autoimmunity” (J Med Chem, 2022).
pIC50: −log10 of the molar value. Several values for one entry are separate records, joined by “and”; a condition that tells them apart may be missing. Equal values may be shown once.

Tests used:
[1] = Antiproliferative activity against human KHYG-1 at 20 uM incubated for 20 mins; type: functional
[2] = Inhibition of Perforin-1 in sheep red blood cells incubated for 30 mins; type: cell-based, Ovis aries; conditions: rbc
Summary of the method: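 Recombinant mouse perforin-mediated lysis of sheep red blood cells, read as turbidity change by absorbance at 650 nm. Compounds first tested at a single 20 μM point, then at 100, 20, 4, 0.8 and 0.16 μM to give IC₅₀. Hits were rechecked with 0.1% BSA.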

[3] = molecular target: T1, Perforin-1 (Homo sapiens) (UniProt P14222); assay: Inhibition of Perforin-1 in human Jurkat cells at 20 uM incubated for 4 hrs relative to control; type: cell-based
T1 sequence (whole entry): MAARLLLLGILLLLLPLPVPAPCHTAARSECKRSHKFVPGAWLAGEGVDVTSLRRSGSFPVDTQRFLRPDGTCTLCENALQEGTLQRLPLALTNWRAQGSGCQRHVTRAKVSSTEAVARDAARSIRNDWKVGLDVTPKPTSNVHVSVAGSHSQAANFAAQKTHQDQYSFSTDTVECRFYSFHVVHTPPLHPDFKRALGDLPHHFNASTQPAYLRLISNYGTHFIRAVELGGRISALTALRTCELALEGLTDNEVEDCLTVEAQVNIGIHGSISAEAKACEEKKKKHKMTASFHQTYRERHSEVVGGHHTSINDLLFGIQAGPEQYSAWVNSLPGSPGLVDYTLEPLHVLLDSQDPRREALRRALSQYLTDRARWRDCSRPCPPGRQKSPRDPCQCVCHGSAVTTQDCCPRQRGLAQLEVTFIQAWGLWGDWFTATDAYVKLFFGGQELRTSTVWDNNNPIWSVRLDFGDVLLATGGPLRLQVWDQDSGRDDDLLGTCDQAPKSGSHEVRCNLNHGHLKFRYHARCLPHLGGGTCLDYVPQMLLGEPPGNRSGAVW

[4] = Reversal of Perforin-1 dependent NK-cell mediated graft rejection in human KHYG-1 cells assessed as reduction in perforin-1 activity at 90 mg/kg for 24 days relative to control; type: functional; design: scale not given: the % may be the effect or the level left; conditions: time 24 day
[5] = Mutagenicity in Salmonella typhimurium TA100 by AMES test; type: toxicity, Salmonella enterica subsp. enterica serovar Typhimurium
[6] = molecular target: T2, Perforin-1 (Mus musculus) (UniProt P10820); assay: Inhibition of mouse Perforin-1 in Natural killer cell at 20 uM relative to control
T2 sequence (whole entry): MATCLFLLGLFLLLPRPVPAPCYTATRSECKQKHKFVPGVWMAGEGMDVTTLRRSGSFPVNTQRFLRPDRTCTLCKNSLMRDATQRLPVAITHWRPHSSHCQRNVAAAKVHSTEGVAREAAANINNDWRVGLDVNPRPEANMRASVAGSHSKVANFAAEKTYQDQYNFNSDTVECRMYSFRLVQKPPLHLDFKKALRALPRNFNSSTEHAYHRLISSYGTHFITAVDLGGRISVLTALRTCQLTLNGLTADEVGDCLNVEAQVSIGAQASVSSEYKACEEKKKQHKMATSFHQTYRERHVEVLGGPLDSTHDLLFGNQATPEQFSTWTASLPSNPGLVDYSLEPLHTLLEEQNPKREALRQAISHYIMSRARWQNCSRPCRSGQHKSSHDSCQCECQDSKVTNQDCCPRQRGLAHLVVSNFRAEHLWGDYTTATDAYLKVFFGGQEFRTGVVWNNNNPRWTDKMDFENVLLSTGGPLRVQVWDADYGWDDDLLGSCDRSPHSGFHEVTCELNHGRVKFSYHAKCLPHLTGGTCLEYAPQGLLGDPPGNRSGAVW

[7] = Toxicity in C57BL/6 mouse assessed as animal survival at 100 mg/kg, po measured for 2 days; type: organism-based; conditions: in vivo, time 2 day, read-out: Activity
[8] = Plasma protein binding in mouse; type: ADME, cell-free; conditions: read-out: PPB (converted)
[9] = molecular target: T1, Perforin-1 (Homo sapiens); assay: Inhibition of Perforin-1 in human KHYG-1 cells assessed as unbound concentration; type: cell-based
Summary of the method: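 KHYG1 NK cell killing of ⁵¹Cr-labelled K562 targets; IC₉₀ determined. Compound binding to proteins in the assay medium was measured and used to estimate the unbound IC₉₀.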

[10] = Elimination half life in mouse plasma at 10 to 160 mg/kg, po measured for 24 hrs; type: ADME, organism-based; conditions: dose 10-160 mg/kg, read-out: beta t1/2 (converted)
[11] = Toxicity in C57BL/6 mouse assessed as effect on aspartate transaminase level at 100 mg/kg, po measured for 2 days; type: organism-based; conditions: in vivo, 48 h, time 2 day
Acetylcholinesterase = Acetylcholinesterase (Homo sapiens, UniProt P22303); assay: Inhibition of AChE (unknown origin)
Brain [12] = assay: Anti-neuroinflammation in LPS-induced mouse brain assessed as reduction in caspase-3/7 production at 250 microg/kg administered for 3 days; type: functional; design: scale not given: the % may be the effect or the level left; conditions: dose 250 µg/kg; time 3 day
Brain [13] = assay: Anti-neuroinflammation in LPS-induced mouse brain assessed as reduction in prostaglandin E2 production at 250 microg/kg administered for 3 days; type: functional; design: scale not given: the % may be the effect or the level left; conditions: dose 250 µg/kg; time 3 day
[14] = molecular target: Beta-secretase 1 (Homo sapiens) (UniProt P56817); assay: Inhibition of BACE1 (unknown origin) at 1 uM relative to control
[15] = Stability in human plasma incubated for 24 hrs by HPLC analysis; type: ADME, cell-free; conditions: read-out: Stability
Summary of the method: (§1)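 Compound incubated in human or mouse plasma at 37 °C for 24 h; parent remaining quantified by HPLC.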

[16] = Cytotoxicity against human Natural killer cells assessed as reduction in cell viability at 20 uM
[17] = Cytotoxicity against human Natural killer cells at 20 uM; conditions: natural killer cell
[18] = molecular target: T1, Perforin-1 (Homo sapiens); assay: Inhibition of Perforin-1 in human Natural killer cells at 20 uM incubated after 24 hrs relative to control; type: cell-based; conditions: Natural killer cell, time 4.0 hrs, in the assay text read “after 4 hrs” for “after 24 hrs”
Summary of the method: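 Human KHYG1 NK cells plus medium coincubated with inhibitor at 20 μM final, or 5 μM in one case. ⁵¹Cr-labelled K562 leukaemia targets added; lysis measured by ⁵¹Cr release after 4 h. Effector NK cell viability measured 24 h later.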

[19] = Stability in mouse plasma incubated for 24 hrs by HPLC analysis; type: ADME, cell-free; conditions: read-out: Stability; summary of the method: as §1

Chain of Acetylcholinesterase (P22303 whole entry): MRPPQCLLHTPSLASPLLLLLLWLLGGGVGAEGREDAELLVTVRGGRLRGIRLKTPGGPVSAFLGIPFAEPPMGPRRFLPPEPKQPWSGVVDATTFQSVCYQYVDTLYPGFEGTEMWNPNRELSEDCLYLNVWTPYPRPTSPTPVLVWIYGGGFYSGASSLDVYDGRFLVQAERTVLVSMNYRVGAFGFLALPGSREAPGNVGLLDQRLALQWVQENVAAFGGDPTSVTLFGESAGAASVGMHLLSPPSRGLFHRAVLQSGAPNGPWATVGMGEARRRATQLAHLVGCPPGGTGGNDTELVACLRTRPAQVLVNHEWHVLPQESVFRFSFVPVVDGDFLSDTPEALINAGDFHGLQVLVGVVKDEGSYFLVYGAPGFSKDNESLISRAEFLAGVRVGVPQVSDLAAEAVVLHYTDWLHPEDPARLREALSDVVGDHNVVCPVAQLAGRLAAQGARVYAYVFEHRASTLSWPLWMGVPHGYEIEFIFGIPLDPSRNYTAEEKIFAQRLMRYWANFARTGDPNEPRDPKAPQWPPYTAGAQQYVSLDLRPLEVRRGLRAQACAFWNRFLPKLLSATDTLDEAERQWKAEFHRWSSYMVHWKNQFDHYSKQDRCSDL
Chain of Beta-secretase 1 (Homo sapiens) (P56817 whole entry): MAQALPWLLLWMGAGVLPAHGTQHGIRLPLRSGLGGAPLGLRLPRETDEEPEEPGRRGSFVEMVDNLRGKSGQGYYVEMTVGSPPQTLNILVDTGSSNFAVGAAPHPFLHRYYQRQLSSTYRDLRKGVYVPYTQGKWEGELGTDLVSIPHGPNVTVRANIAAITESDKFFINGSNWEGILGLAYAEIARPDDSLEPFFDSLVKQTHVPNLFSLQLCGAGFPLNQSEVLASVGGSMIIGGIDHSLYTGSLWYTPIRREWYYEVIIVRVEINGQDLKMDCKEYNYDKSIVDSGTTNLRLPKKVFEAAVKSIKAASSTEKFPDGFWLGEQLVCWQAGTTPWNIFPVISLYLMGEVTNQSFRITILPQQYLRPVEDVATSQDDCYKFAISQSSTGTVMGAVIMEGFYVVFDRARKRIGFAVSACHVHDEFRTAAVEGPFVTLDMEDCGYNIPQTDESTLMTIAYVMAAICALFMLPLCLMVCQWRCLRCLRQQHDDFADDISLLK

Question: Which results are given for `CNC(=O)c1ccc(-c2c(C#N)c(N)n3c(nc4ccccc43)c2C#N)cc1`?
Answer: Activity [1]: 84%; pIC50 [2]: 5.98; inhibition [3]: 91%

Question: What does the source list for `Cc1cc2c(c(=S)[nH]1)C(=O)O/C2=C\c1cc2ccccc2s1`?
Answer: Activity [1]: 89%; pIC50 [2]: 6.01; inhibition [3]: 63%

Question: Which results are given for `O=C1NC(=S)N/C1=C/c1ccc(-c2ccc3c(c2)COC3=O)o1`?
Answer: pIC50 [2]: 5.14; inhibition [3]: 99%

Question: With `COc1ncc(-c2ccc(-c3cnc4c(c3)CN(C)C4=O)s2)cc1NS(=O)(=O)c1ccc(F)cc1F` as the compound, how does the Activity [4] read?
Answer: 66%

Question: With `Cc1cc2c(c(=S)[nH]1)C(=O)O/C2=C\c1ccc(C)o1` as the compound, how does the pIC50 [2] read?
Answer: 5.01

Question: What about the pIC50 [5] of the same compound?
Answer: 5.47

Question: What about the inhibition [3] of the same compound?
Answer: 100%

Question: With `O=C1NC(=S)N/C1=C/c1ccc(-c2ccc3c(c2)CCNC3=O)s1` as the compound, how does the inhibition [6] read?
Answer: 60%

Question: And the pIC50 [2]?
Answer: 4.83

Question: And the inhibition [3]?
Answer: 98%

Question: With `CN1Cc2cc(-c3ccc(-c4cncc(NS(=O)(=O)c5ccccc5[N+](=O)[O-])c4)s3)ccc2C1=O` as the compound, how does the survival at 48 h [7] read?
Answer: 100%

Question: What about the fraction unbound [8] of the same compound?
Answer: 0.002

Question: What about the IC90 [9] of the same compound?
Answer: 0.77 µM

Question: And the half-life [10]?
Answer: 2.4 h

Question: What about the Activity [11] of the same compound?
Answer: 60%

Question: With `O=C1OCc2cc(-c3ccc(-c4ccc(CO)cc4)s3)ccc21` as the compound, how does the pIC50 (Acetylcholinesterase) read?
Answer: 5.10

Question: What about the Activity (Brain [12]) of the same compound?
Answer: 63%

Question: What about the Activity (Brain [13]) of the same compound?
Answer: 55%

Question: And the inhibition [14]?
Answer: 72%

Question: Which remaining at 24 h [15] does the source give for `NC(=O)c1ccc(-c2ccc(-c3ccc4c(c3)COC4=O)s2)cc1` here?
Answer: 46%

Question: And the Activity [1]?
Answer: 70%

Question: And the Activity [16]?
Answer: 90%

Question: What about the pIC50 [2] of the same compound?
Answer: 4.88

Question: What about the Activity [17] of the same compound?
Answer: 38% and 63%

Question: What about the inhibition [18] of the same compound?
Answer: 63%

Question: And the remaining at 24 h [19]?
Answer: 75%

Question: What about the inhibition [3] of the same compound?
Answer: 52%

Question: Which Activity [16] does the source give for `NC(=O)c1ccc(-c2ccc(-c3ccc4c(c3)COC4=O)s2)cn1` here?
Answer: 82%

Question: And the Activity [17]?
Answer: 80%
